“Also recorded” adds a separate entry of the source.
Columns and labels:
[1] = tested on: EGFR, ITK, Lck, SRC, LYN, and JAK3; assay: Selectivity for BTK over other kinases; format: biochemical; settings: stated in introduction
[2] = Plasma pharmacokinetics, single ascending dose; format: in vivo, human; settings: for CL/F / AUC(0-t): mean ± SD; for T last: median (min, max); for Tmax / half-life / AUC(0-inf) / MRT / Vd/F / AUC(0-t) / Cmax: human, plasma; for Tmax / half-life / AUC(0-inf) / MRT / Vd/F / AUC(0-t): oral; for Cmax: po
Outline: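 Healthy subjects received single oral doses under fasting conditions: 100 mg (three subjects), or 200, 400, 600 or 800 mg in cohorts of eight randomized 6 active:2 placebo, double-blind. Plasma drug was quantified by validated HPLC-tandem accurate mass spectrometry with a calibration range of 5.00–5000 ng/mL. Cmax, Tmax, AUC, t1/2, CL/F, Vz/F and MRT were derived by noncompartmental analysis and reported as mean ± SD (%CV) or median.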

[3] = Plasma pharmacokinetics, food effect; format: in vivo, human; settings: 600 mg; for half-life / Tmax: human, plasma, oral; for half-life: T1/2, 600 mg, mean ± SD; for Tmax: median (min, max)
Outline: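 This was a randomized, open-label, two-period crossover in 12 healthy subjects. Each received one oral 600 mg dose fasted then fed, or the reverse, with a 7-day washout. Drug was quantified by validated HPLC-tandem accurate mass spectrometry (calibration 5.00–5000 ng/mL). Parameters came from noncompartmental analysis.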

[4] = target: BTK (Homo sapiens, UniProt Q06187); assay: BTK receptor occupancy in peripheral blood monocytes; format: in vivo
Outline: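 Peripheral blood was sampled from healthy adult Chinese subjects given oral test compound or placebo. In the multiple-dose part, samples were taken at 0, 12, 24 and 168 h after the first dose (day 1) and at 0 and 12 h after the last dose (day 10). In the food-effect part, samples were taken at 0, 12, 24 and 120 h postdose. BTK occupancy was measured by validated ELISA (sensitivity 1.784 ng/mL). Negative placebo values were set to 0.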

[5] = Safety, adverse events, food effect study; format: in vivo, human; settings: for AEs / Increased blood triglycerides / Abdominal discomfort / Constipation / Decreased leukocyte count / Decreased lymphocyte count / Decreased neutrophil count / Dermatitis allergic / Dyspepsia / Increased ALT / Increased AST / Increased blood bilirubin / Increased blood cholesterol / Increased blood creatinine / Lethargy / Mouth ulceration / Oropharyngeal pain / Sinus arrythmia / Treatment discontinuation due to AEs / Upper respiratory tract infection: Food effect 600 mg, n (%)
Outline: (§1)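 Safety was monitored by vital signs, clinical laboratory tests, physical examination, 12-lead ECG, AEs and SAEs. AEs were coded with MedDRA 23.1 and graded by CTCAE 5.0. Subjects were discharged 6 days after the last dose, with a follow-up visit 8–14 days after the last dose. The safety set comprised randomized subjects who received active drug or placebo and had post-dose safety data.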

[6] = Safety, adverse events, whole study; format: in vivo, human
Outline: as §1

[7] = among 57 subjects who received SN1011

Chain of BTK (Q06187 whole entry): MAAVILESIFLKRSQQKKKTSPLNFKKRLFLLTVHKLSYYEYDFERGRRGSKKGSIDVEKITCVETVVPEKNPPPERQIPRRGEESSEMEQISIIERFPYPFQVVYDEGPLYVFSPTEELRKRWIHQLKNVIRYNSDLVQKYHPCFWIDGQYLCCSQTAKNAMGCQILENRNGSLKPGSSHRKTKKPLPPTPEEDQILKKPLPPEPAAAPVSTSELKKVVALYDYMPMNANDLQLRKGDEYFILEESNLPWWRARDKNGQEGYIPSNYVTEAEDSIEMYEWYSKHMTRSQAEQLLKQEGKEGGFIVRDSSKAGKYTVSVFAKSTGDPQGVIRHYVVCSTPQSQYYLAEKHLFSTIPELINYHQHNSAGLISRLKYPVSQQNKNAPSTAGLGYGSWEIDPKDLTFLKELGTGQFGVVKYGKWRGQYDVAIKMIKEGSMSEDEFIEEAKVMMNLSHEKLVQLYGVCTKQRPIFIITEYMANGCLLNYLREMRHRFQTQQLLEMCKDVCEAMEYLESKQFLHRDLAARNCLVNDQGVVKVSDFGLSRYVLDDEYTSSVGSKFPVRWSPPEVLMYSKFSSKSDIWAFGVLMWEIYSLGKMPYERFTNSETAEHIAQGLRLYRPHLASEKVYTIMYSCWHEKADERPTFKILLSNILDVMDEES

Compound: N#CN1C[C@H](n2nc(-c3ccc(Oc4ccc(Cl)cn4)cc3)c(C(N)=O)c2N)CCC12CC2 [SN1011, 5-amino-3-(4-((5-chloro-2-pyridinyl)oxy)phenyl)-1-((6R)-4-cyano-4-azaspiro[2.5]octan-6-yl)-1H-pyrazole-4-carboxamide]
- selectivity for BTK over other kinases [1]: 700 fold
- CL/F ([2]; SAD 100 mg): 49.6 ± 13.9 (28%) L/h
- T last ([2]; SAD 100 mg): 48.0 (48.0, 72.0) h
- CL/F ([2]; SAD 200 mg): 44.8 ± 15.3 (34%) L/h
- T last ([2]; SAD 200 mg): 72.0 (48.0, 96.0) h
- CL/F ([2]; SAD 400 mg): 36.5 ± 9.1 (25%) L/h
- T last ([2]; SAD 400 mg): 96.0 (72.0, 144.0) h
- CL/F ([2]; SAD 600 mg): 43.4 ± 19.5 (45%) L/h
- T last ([2]; SAD 600 mg): 108.0 (72.0, 144.0) h
- CL/F ([2]; SAD 800 mg): 44.8 ± 22.3 (50%) L/h
- T last ([2]; SAD 800 mg): 132.0 (120.0, 144.1) h
- Tmax [2]: 3 to 5 h
- half-life [2]: 15.5 to 21.8 h
- AUC(0-inf) ([2]; 100 mg): 2110 ± 525 ng·h/mL
- MRT ([2]; 100 mg): 26.4 ± 1.7 h
- Tmax ([2]; 100 mg): 4 h
- Vd/F ([2]; 100 mg): 1210 ± 497 L
- half-life ([2]; 100 mg): 16.5 ± 2.1 h
- AUC(0-t) ([2]; 100 mg, AUC0-24, SAD 100 mg): 1240 ± 339 ng·h/mL
- AUC(0-t) ([2]; 100 mg, AUC0-t, SAD 100 mg): 1880 ± 523 ng·h/mL
- AUC(0-inf) ([2]; 200 mg): 4920 ± 1710 ng·h/mL
- MRT ([2]; 200 mg): 22.9 ± 4 h
- Tmax ([2]; 200 mg): 3 h
- Vd/F ([2]; 200 mg): 989 ± 293 L
- half-life ([2]; 200 mg): 15.5 ± 2.4 h
- AUC(0-t) ([2]; 200 mg, AUC0-24, SAD 200 mg): 3210 ± 1190 ng·h/mL
- AUC(0-t) ([2]; 200 mg, AUC0-t, SAD 200 mg): 4700 ± 1730 ng·h/mL
- AUC(0-inf) ([2]; 400 mg): 11600 ng·h/mL
- MRT ([2]; 400 mg): 29.4 ± 9.9 h
- Tmax ([2]; 400 mg): 3.5 h
- Vd/F ([2]; 400 mg): 997 ± 350 L
- half-life ([2]; 400 mg): 19.3 ± 6.5 h
- AUC(0-t) ([2]; 400 mg, AUC0-24, SAD 400 mg): 6510 ± 1960 ng·h/mL
- AUC(0-t) ([2]; 400 mg, AUC0-t, SAD 400 mg): 11300 ng·h/mL
- AUC(0-inf) ([2]; 600 mg): 16800 ng·h/mL
- MRT ([2]; 600 mg): 28.7 ± 8.5 h
- Tmax ([2]; 600 mg): 4 h
- Vd/F ([2]; 600 mg): 1060 ± 227 L
- half-life ([2]; 600 mg): 19.1 ± 6.4 h
- AUC(0-t) ([2]; 600 mg, AUC0-24, SAD 600 mg): 9100 ± 3420 ng·h/mL
- AUC(0-t) ([2]; 600 mg, AUC0-t, SAD 600 mg): 16400 ng·h/mL
- AUC(0-inf) ([2]; 800 mg): 22300 ng·h/mL
- MRT ([2]; 800 mg): 31.1 ± 6.3 h
- Tmax ([2]; 800 mg): 5 h
- Vd/F ([2]; 800 mg): 1400 ± 760 L
- half-life ([2]; 800 mg): 21.8 ± 4.1 h
- AUC(0-t) ([2]; 800 mg, AUC0-24, SAD 800 mg): 11500 ng·h/mL
- AUC(0-t) ([2]; 800 mg, AUC0-t, SAD 800 mg): 21900 ng·h/mL
- Cmax ([2]; 100 mg): 84.2 ± 16.4 ng/mL
- Cmax ([2]; 200 mg): 293 ± 132 ng/mL
- Cmax ([2]; 400 mg): 487 ± 221 ng/mL
- Cmax ([2]; 600 mg): 674 ± 259 ng/mL
- Cmax ([2]; 800 mg): 779 ± 405 ng/mL
- AUC0-inf, Geometric Mean Ratio ([3]; fed state to fasted state): 93.76%
- AUC0-t, Geometric Mean Ratio ([3]; fed state to fasted state): 92.79%
- Cmax, Geometric Mean Ratio ([3]; fed state to fasted state): 97.08%
- half-life ([3]; Fasted): 24.3 ± 8.7 h
- half-life ([3]; Fed): 26.6 ± 13.3 h
- Tmax ([3]; Fasted): 4 h
- Tmax ([3]; Fed): 6 h
- BTK receptor occupancy ([4]; MAD groups, 10 days of continuous q.d. administration of 400 and 600 mg): above 80%
- BTK receptor occupancy ([4]; over 24 h after single administration of 600 mg, fasted and fed states): above 83%
- AEs ([5]; Total N = 12): 7 (58.3)
- Increased blood triglycerides ([5]; Total N = 12): 5 (41.7)
- AEs ([5]; column Fasted-Fed): 5 (41.7)
- Abdominal discomfort ([5]; column Fasted-Fed): 0
- Constipation ([5]; column Fasted-Fed): 0
- Decreased leukocyte count ([5]; column Fasted-Fed): 0
- Decreased lymphocyte count ([5]; column Fasted-Fed): 0
- Decreased neutrophil count ([5]; column Fasted-Fed): 0
- Dermatitis allergic ([5]; column Fasted-Fed): 0
- Dyspepsia ([5]; column Fasted-Fed): 0
- Increased ALT ([5]; column Fasted-Fed): 0
- Increased AST ([5]; column Fasted-Fed): 0
- Increased blood bilirubin ([5]; column Fasted-Fed): 0
- Increased blood cholesterol ([5]; column Fasted-Fed): 0
- Increased blood creatinine ([5]; column Fasted-Fed): 0
- Increased blood triglycerides ([5]; column Fasted-Fed): 4 (33.3)
- Lethargy ([5]; column Fasted-Fed): 0
- Mouth ulceration ([5]; column Fasted-Fed): 0
- Oropharyngeal pain ([5]; column Fasted-Fed): 0
- Sinus arrythmia ([5]; column Fasted-Fed): 0
- Treatment discontinuation due to AEs ([5]; column Fasted-Fed): 1 (8.3)
- Upper respiratory tract infection ([5]; column Fasted-Fed): 0
- AEs ([5]; column Fed-Fasted): 2 (18.2)
- Abdominal discomfort ([5]; column Fed-Fasted): 0
- Constipation ([5]; column Fed-Fasted): 0
- Decreased leukocyte count ([5]; column Fed-Fasted): 0
- Decreased lymphocyte count ([5]; column Fed-Fasted): 0
- Decreased neutrophil count ([5]; column Fed-Fasted): 0
- Dermatitis allergic ([5]; column Fed-Fasted): 0
- Dyspepsia ([5]; column Fed-Fasted): 0
- Increased ALT ([5]; column Fed-Fasted): 0
- Increased AST ([5]; column Fed-Fasted): 0
- Increased blood bilirubin ([5]; column Fed-Fasted): 1 (9.1)
- Increased blood cholesterol ([5]; column Fed-Fasted): 0
- Increased blood creatinine ([5]; column Fed-Fasted): 0
- Increased blood triglycerides ([5]; column Fed-Fasted): 1 (9.1)
- Lethargy ([5]; column Fed-Fasted): 0
- Mouth ulceration ([5]; column Fed-Fasted): 0
- Oropharyngeal pain ([5]; column Fed-Fasted): 0
- Sinus arrythmia ([5]; column Fed-Fasted): 0
- Treatment discontinuation due to AEs ([5]; column Fed-Fasted): 0
- Upper respiratory tract infection ([5]; column Fed-Fasted): 0
- subjects who experienced AEs ([5]; food effect study, 12 subjects, 600 mg): 58.3%
- subjects with AE leading to study discontinuation ([5]; food effect study, 12 subjects, increased triglycerides, grade 3): 8.3%
- serious adverse events ([6]; all parts of the study): No serious adverse events; also recorded: no SAEs were reported
- subjects who experienced AEs [6, 7]: 28
- total number of AEs [6, 7]: 55

From PMC10582678 (Clinical and Translational Science, 2023)
